The values that follow come from article PMC3288198 (ACS Chemical Biology, 2011).

What is called IC50 is the concentration needed to halve the response being measured. A word on the Ki: it is a dissociation constant, usually derived from enzyme kinetics or from competition with a known ligand.

One data set deals with FLT-3 and STAT5. Briefly: Western blot of FLT-3 and STAT5 levels in MV4-11 cells. Format: cell-based, human. The conditions noted are these: for effect on FLT-3 and STAT5 protein levels: 3 hr post-treatment. An outline of the steps:
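MV4-11 cells cultured with 10% heat-inactivated FBS at 37°C, 5% CO2. Exposed to a concentration series of test compound, harvested 3 hr post-treatment. Lysed in low-salt Tris pH 7.4 buffer containing 1 μM TSA and sonicated. Lysates denatured in LDS and run on 4–12% gradient gels. Blots probed for FLT-3, STAT5, Erk and phospho-Erk; HRP secondary with ECL detection.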
(A western blot detects proteins with antibodies after separation by electrophoresis.)

Data set [1] addresses T1, HDAC6 (Homo sapiens, UniProt Q9UBN7).
T1 sequence (Q9UBN7 1-1215): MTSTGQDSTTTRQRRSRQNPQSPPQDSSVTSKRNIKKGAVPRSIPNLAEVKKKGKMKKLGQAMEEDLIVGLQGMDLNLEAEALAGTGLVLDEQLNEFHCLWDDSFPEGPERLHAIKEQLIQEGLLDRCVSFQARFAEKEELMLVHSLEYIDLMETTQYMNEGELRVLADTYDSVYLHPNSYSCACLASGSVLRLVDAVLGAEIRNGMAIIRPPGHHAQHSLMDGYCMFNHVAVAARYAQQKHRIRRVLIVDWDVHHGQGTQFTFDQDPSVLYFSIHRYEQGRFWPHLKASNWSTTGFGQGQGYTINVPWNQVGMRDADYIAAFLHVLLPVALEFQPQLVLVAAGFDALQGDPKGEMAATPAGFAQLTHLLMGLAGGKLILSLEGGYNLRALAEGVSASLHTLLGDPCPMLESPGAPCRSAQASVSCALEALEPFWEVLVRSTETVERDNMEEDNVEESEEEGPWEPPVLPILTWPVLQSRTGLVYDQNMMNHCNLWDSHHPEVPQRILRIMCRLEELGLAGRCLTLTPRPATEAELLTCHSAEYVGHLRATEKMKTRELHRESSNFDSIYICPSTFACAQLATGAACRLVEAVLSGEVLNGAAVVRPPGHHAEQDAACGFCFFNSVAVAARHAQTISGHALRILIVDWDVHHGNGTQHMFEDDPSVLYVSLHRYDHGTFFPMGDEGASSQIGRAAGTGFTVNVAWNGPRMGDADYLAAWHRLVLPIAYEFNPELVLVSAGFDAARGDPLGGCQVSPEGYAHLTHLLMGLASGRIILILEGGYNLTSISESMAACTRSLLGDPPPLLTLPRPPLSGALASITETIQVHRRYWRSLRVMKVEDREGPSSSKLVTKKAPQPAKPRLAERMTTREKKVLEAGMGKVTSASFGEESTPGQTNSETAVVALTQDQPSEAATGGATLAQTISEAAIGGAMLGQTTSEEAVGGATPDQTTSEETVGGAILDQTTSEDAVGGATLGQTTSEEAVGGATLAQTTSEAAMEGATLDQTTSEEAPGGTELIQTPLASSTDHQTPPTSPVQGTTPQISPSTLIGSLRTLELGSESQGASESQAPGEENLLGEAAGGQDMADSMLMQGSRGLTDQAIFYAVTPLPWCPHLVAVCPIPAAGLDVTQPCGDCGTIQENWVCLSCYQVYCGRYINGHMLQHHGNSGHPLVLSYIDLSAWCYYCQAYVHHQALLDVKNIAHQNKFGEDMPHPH
The data set is described as follows: HDAC deacetylase homogenous fluorescence assay, HDAC6. Format: biochemical. The conditions noted are these: for concentration above which HDAC6 was inhibited: data not shown. An outline of the steps:
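Baculovirus-expressed recombinant human enzyme (HDAC3 as HDAC3/N-CoR2 complex) incubated with serially diluted test compound over a 12-point titration. Substrate: acetylated AMC-K(Ac)GL. Deacetylated product cleaved by lysine peptidase to free MCA, read at ex 355/em 460 nm. Data normalised to control plate by plate. IC50 and SD from non-linear regression; Ki via Cheng-Prusoff, Ki = IC50/(1+[S]/Km).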

Data set [2] relates to HDAC6. The conditions noted are these: cited from earlier work.
Data set [3] has as its system Hsp90 acetylation. The data set is described as follows: Immunoprecipitation/immunoblot of Hsp90 acetylation in MV4-11 cells. The format is cell-based, human. The conditions noted are these: 3 hr post-treatment. An outline of the steps:
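MV4-11 AML cells (10% heat-inactivated FBS, 37°C, 5% CO2) treated with test compound, harvested 3 hr post-treatment. Cells washed in cold HBSS, lysed 30 min in low-salt buffer (50 mM Tris-HCl pH 7.4, 150 mM NaCl, 10% glycerol, Triton X-100, protease/phosphatase inhibitors, 1 μM TSA), then sonicated. Hsp90 pulled down on Hsp90-conjugated beads for 1 hr. Blots probed for Hsp90, acetyl-lysine and acetyl-Hsp90 K69.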

Data set [4] has as its system acetylated histone H3 and H4. Briefly: Western blot of acetylated histone H3/H4 in MV4-11 cells. Format: cell-based, human. An outline of the steps:
(§1)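 MV4-11 cells (10% heat-inactivated FBS, 37°C, 5% CO2) treated with test compound at a range of concentrations. Washed in cold HBSS and lysed 30 min in low-salt Tris pH 7.4 buffer with protease/phosphatase inhibitors and 1 μM TSA, then sonicated. LDS-denatured lysates run on 4–12% gradient gels. Probes: acetyl-H3, acetyl-H4, total H3, acetyl-α-tubulin, tubulin. HRP secondary, ECL read-out.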

Data set [5] deals with acetylated tubulin. Briefly: Western blot of acetylated tubulin in MV4-11 cells. The format is cell-based, human. An outline of the steps:
as §1

The subject of the next data set is ubiquitinated protein. Briefly: Western blot of total ubiquitinated protein in MV4-11 cells. The format is cell-based, human. The conditions noted are these: within 3 hr.
Data set [6] deals with acetylated tubulin. Briefly: Western blot of acetylated tubulin in PBMC. Format: cell-based, human. The conditions noted are these: PBMC from normal donors, 3 hr post-treatment.
For data set [7], the system named is mitogen stimulated proliferating PBMC. Briefly: MTS cell proliferation assay, proliferating PBMC. The format is cell-based, human. The conditions noted are these: proliferating PBMC vs AML cells ex vivo.
The subject of data set [8] is full panel of human recombinant HDAC enzymes. Briefly: Inhibition profile over full panel of HDACs. The format is biochemical. An outline of the steps: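 Panel of recombinant human HDAC1–11, 12-point titration of test compound per isozyme. Substrates: AMC-K(Ac)GL for HDAC1, 2, 3/N-CoR2, 6 and 10; AMC-K(TFA)GL for HDAC4, 5, 7, 8, 9 and 11. Peptidase-released MCA fluorescence at ex 355/em 460 nm, normalised to controls. IC50 by non-linear regression.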

The subject of data set [9] is Hsp90 acetylation. The conditions noted are these: 16 hrs post inhibitor treatment; cited from earlier work.

“Also recorded” adds a separate entry of the source. Where two headings read alike, the source gives them in different places. Where a SMILES comes first, the peptide text is derived from it. The star is where a group is joined. Cbz = O=C(OCc1ccccc1)*

Consider `CC(C)C[C@@H](C=O)NC(=O)[C@H](CC(C)C)NC(=O)[C@H](CC(C)C)NC(=O)OCc1ccccc1` [MG132] (Cbz-Leu-Leu-Leu-aldehyde), for which, in the data set with FLT-3 and STAT5 (10 μM MG132 co-treatment), the “prevention of STAT5 degradation caused by HDAC6 inhibition” value is given as “did not prevent STAT5 degradation” and the “rescue of FLT-3 degradation caused by HDAC6 inhibition” value is listed as “rescued”.
As to Vitamin K2, the “concentration above which HDAC6 was inhibited” value on HDAC6 [1] is “above 200 μM”.
As to `CN1CCc2c(c3ccccc3n2Cc2ccc(C(=O)NO)cc2)C1` [tubastatin A], in the data set on HDAC6 [2], the “selectivity for HDAC6 over HDAC1” value is more than 1000. Further, the “induction of Hsp90 acetylation” value with Hsp90 acetylation [3] is “No induction of Hsp90 acetylation”. Moreover, the “effect on acetylated histone H3/H4 levels” value in data set [4] was “decreases in acetylated histones”. For the same compound, the “induction of acetylated tubulin” value in the data set on acetylated tubulin [5] is listed as “higher induction of tubulin acetylation”.
Turning to `O=C1C=C(NCc2ccccc2)C(=O)c2ccccc21` [NQN-1, 2-benzyl-amino-naphthoquinone], the IC50 at HDAC6 [1] (read-out: HDAC6 IC50, 12 point titration, acetylated substrate) is 5.54 ± 0.9 µM. For the same compound, the Ki at HDAC6 [1] (read-out: HDAC6 Ki, converted from IC50 using Cheng-Prusoff equation) was found to be 1.3 ± 0.22 µM. Moreover, the “total ubiquitinated protein level” value in the data set on ubiquitinated protein is “increase in total ubiquitinated protein level”. For the same compound, the “effect on FLT-3 and STAT5 protein levels” value in the data set with FLT-3 and STAT5 is “decrease within 3 hr”. In addition, in the data set with Hsp90 acetylation [3], the “induction of Hsp90 acetylation” value is listed as “induces Hsp90 acetylation”. Also, the “tubulin acetylation level in PBMC” value in the data set on acetylated tubulin [6] is recorded as “did not increase”. In addition, the “selectivity, proliferating PBMC over AML (MV4-11) cell toxicity” value in data set [7] was found to be 4 fold. Also, the “effect on acetylated histone H3/H4 levels” value in [4] was “without an increase in histone H3 and H4 acetylation; also recorded: unexpectedly caused a decrease in acetylated histone H4”. Besides, the “HDAC inhibition profile / selectivity over the panel” value in [8] is “did not inhibit other HDACs in our panel”. In addition, in the data set with acetylated tubulin [5], the “induction of acetylated tubulin” value is “selectively induced hyperacetylated tubulin”.
`CC1=C(C/C=C(\C)CCC[C@H](C)CCC[C@H](C)CCCC(C)C)C(=O)c2ccccc2C1=O` [Vitamin K1]: the “concentration above which HDAC6 was inhibited” value on HDAC6 [1] was “above 200 μM”.
For the compound `CC1=CC(=O)c2ccccc2C1=O` [vitamin K3, 2-methyl-naphthoquinone], half-maximal inhibition on HDAC6 [1] (IC50) was put at 25 µM. In data set [8], the “HDAC inhibition profile / selectivity over the panel” value is “selectively inhibited HDAC6 and HDAC8 at low μM”.
As for `Cc1ccc(NC(=O)CCCCCC(=O)Nc2ccccc2N)cc1` [inhibitor 106], the “effect on FLT-3 and STAT5 protein levels” value in the data set on FLT-3 and STAT5 was “did not induce Hsp90 acetylation or reduce FLT-3 and STAT5 levels”. Besides, in the data set on Hsp90 acetylation [3], the “induction of Hsp90 acetylation” value is listed as “did not induce Hsp90 acetylation”. Further, in data set [4], the “effect on acetylated histone H3/H4 levels” value is on record as “only induces hyperacetylated histone H3/H4”.
As to `O=C(CCCCCCC(=O)Nc1ccc([C@H]2O[C@@H](CSc3nc(-c4ccccc4)c(-c4ccccc4)o3)C[C@@H](c3ccc(CO)cc3)O2)cc1)NO` [tubacin], the “induction of Hsp90 acetylation” value in the data set with Hsp90 acetylation [9] was “does not significantly increase Hsp90 acetylation”. Further, in [4], the “effect on acetylated histone H3/H4 levels” value was “decreases in acetylated histones”.
For the compound `O=C(CCCCCCC(=O)Nc1ccccc1)NO` [SAHA, Suberoylanilide hydroxamic acid], the “effect on FLT-3 and STAT5 protein levels” value in the data set on FLT-3 and STAT5 was “did not induce Hsp90 acetylation or reduce FLT-3 and STAT5 levels”. Besides, the “induction of Hsp90 acetylation” value in the data set with Hsp90 acetylation [3] is “did not induce Hsp90 acetylation”. In [4], the “effect on acetylated histone H3/H4 levels” value was “induces both acetylated tubulin and histone”. For the same compound, the “induction of acetylated tubulin” value in the data set on acetylated tubulin [5] is “induces both acetylated tubulin and histone”.
Consider `CC(/C=C/C(=O)NO)=C\[C@@H](C)C(=O)c1ccc(N(C)C)cc1` [TSA], for which the “effect on FLT-3 and STAT5 protein levels” value in the data set with FLT-3 and STAT5 is “did not induce Hsp90 acetylation or reduce FLT-3 and STAT5 levels”. For the same compound, the “induction of Hsp90 acetylation” value in the data set with Hsp90 acetylation [3] is “did not induce Hsp90 acetylation”.
